For data set [1], the target named is T1, Nuclear receptor ROR-gamma (Homo sapiens, UniProt P51449).
T1 sequence (P51449 whole entry): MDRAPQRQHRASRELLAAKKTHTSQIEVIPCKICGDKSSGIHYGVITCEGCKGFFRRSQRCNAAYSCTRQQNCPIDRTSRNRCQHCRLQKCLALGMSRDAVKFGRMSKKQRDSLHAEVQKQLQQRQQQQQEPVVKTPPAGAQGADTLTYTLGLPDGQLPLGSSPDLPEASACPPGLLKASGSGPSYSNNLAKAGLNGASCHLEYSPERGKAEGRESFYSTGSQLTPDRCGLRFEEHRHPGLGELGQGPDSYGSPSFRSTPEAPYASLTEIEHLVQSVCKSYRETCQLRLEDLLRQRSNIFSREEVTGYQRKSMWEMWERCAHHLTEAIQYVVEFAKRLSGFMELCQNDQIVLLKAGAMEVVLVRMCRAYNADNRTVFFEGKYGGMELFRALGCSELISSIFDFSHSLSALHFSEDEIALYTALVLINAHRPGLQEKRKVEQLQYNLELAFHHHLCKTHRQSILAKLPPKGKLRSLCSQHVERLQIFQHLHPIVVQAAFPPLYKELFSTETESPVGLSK
Kind of data set: Allosteric inhibition of recombinant His6-tagged RORgammat LBD (unknown origin) expressed in Escherichia coli BL21(DE3) assessed as inhibition of biotin-labelled SRC-1 peptide recruitment preincubated for 15 mins followed by biotin-labelled SRC-1 peptide addition and measured after overnight incubation by TR-FRET assay.

In data set [2] the target is T1, Nuclear receptor ROR-gamma. Kind of data set: Allosteric inhibition of yeast GAL4 DNA domain-fused RORgammat LBD (97 to 518 residues) (unknown origin) expressed in HEK293T cells after 20 to 22 hrs by steady-glo luciferase assay. Format: cell-based.
The target of data set [3] is T2, Peroxisome proliferator-activated receptor gamma (Homo sapiens, UniProt P37231).
T2 sequence (P37231 whole entry): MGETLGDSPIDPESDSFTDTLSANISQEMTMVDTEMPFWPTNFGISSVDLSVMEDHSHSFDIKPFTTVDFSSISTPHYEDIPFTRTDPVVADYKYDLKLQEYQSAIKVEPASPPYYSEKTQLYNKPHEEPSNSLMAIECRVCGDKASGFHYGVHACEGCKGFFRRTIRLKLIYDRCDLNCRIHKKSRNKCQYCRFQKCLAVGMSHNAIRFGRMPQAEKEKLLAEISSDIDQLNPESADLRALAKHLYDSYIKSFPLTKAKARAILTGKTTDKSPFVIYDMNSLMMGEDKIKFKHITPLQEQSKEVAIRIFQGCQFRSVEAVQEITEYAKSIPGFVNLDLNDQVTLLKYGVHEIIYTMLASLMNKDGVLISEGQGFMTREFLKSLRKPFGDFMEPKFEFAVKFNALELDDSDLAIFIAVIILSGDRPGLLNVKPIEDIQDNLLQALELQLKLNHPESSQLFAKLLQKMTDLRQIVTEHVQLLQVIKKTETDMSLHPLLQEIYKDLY
Kind of data set: Displacement of [3H]rosiglitazone from human recombinant PPARgamma LBD expressed in insect cells measured after 24 hrs by scintillation counting analysis. Background: Loss of bound radioactivity is the signal in a displacement assay; it reports binding, not function.

Data set [4] deals with T1, Nuclear receptor ROR-gamma. Kind of data set: Allosteric inhibition of RORgammaT in IL-1B/IL-23/IL-2/IL-6/T-Activator CD3/28 Dynabeads-stimulated human PBMC cells assessed as reduction in Th17 differentiation by measuring reduction in IL-17A level incubated for 4 days post-cell stimulation by ELISA.
Data set [5] can be described thus: Clearance in Wistar Han rat at 0.5 mg/kg, iv or 1 mg/kg, po by LC-MS/MS analysis. Format: ADME, organism-based. To be noted: in vivo.
Data set [6] in a line: Half life in Wistar Han rat at 0.5 mg/kg, iv or 1 mg/kg, po by LC-MS/MS analysis. Format: ADME, organism-based. The following applies: in vivo.
Data set [7] is described as follows: Volume of distribution in Wistar Han rat at 0.5 mg/kg, iv or 1 mg/kg, po by LC-MS/MS analysis. To be noted: in vivo. Format: ADME, organism-based.
The nature of data set [8]: Clearance in Beagle dog at 0.25 mg/kg, iv or 0.5 mg/kg, po by LC-MS/MS analysis. Format: ADME, organism-based, Canis lupus familiaris. The following applies: in vivo.
The nature of data set [9]: Half life in Beagle dog at 0.25 mg/kg, iv or 0.5 mg/kg, po by LC-MS/MS analysis. Format: ADME, organism-based, Canis lupus familiaris. The following applies: in vivo.
Data set [10] can be described thus: Volume of distribution in Beagle dog at 0.25 mg/kg, iv or 0.5 mg/kg, po by LC-MS/MS analysis. Format: ADME, organism-based, Canis lupus familiaris. To be noted: in vivo.
The nature of data set [11]: Oral bioavailability in Wistar Han rat at 1 mg/kg by LC-MS/MS analysis. Format: ADME, organism-based. The following applies: in vivo.
The nature of data set [12]: Oral bioavailability in Beagle dog at 0.5 mg/kg by LC-MS/MS analysis. To be noted: in vivo. Format: ADME, organism-based, Canis lupus familiaris.
Data set [13] is described as follows: Protein binding in rat plasma. Format: ADME, cell-free. The following applies: read-out: PPB (converted).
The nature of data set [14]: Protein binding in dog plasma. Format: ADME, cell-free, Canis lupus familiaris. To be noted: read-out: PPB (converted).
A short description of data set [15]: Solubility of compound at pH 2. Format: physicochemical. The following applies: buffer.
The nature of data set [16]: Solubility of compound at pH 7.4. Format: physicochemical. To be noted: buffer.
Data set [17] can be described thus: Plasma concentration in C57BL/6 mouse at 1 mg/kg administered as single dose after 2 hrs. Format: ADME, organism-based. Summed up:
(§1)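 Acute pharmacodynamic model: mice received single doses across a dose range, and in this study both plasma compound concentration and Bcl-xL expression in thymocytes were measured to follow RORγt inhibition.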

Data set [18] in a line: Plasma concentration in C57BL/6 mouse at 3 mg/kg administered as single dose after 2 hrs. Format: ADME, organism-based. The procedure, abridged:
as §1

Data set [19] in a line: Plasma concentration in C57BL/6 mouse at 10 mg/kg administered as single dose after 2 hrs. Format: ADME, organism-based. The procedure, abridged:
as §1

Data set [20] is described as follows: Plasma concentration in C57BL/6 mouse at 30 mg/kg administered as single dose after 2 hrs. Format: ADME, organism-based. The procedure, abridged:
as §1

Data set [21] in a line: Plasma concentration in C57BL/6 mouse at 100 mg/kg administered as single dose after 2 hrs. Format: ADME, organism-based. Summed up:
as §1

Data set [22] can be described thus: Unbound clearance in Wistar Han rat at 0.5 mg/kg, iv or 1 mg/kg, po by LC-MS/MS analysis. Format: ADME, organism-based. To be noted: in vivo.
The species named for data set [23] is Mus musculus. Kind of data set: animal or person. To be noted: C57BL/6, 2 h, read-out: INH.
Data set [24] is filed under the species Mus musculus. Kind of data set: animal or person. To be noted: C57BL/6, 2 h, read-out: INH. The source holds these as a separate data set.
The species entered for data set [25] is Mus musculus. Kind of data set: animal or person. The following applies: C57BL/6, 2 h, read-out: INH. The source holds these as a separate data set.
The species named for data set [26] is Mus musculus. Kind of data set: animal or person. The following applies: C57BL/6, 2 h, read-out: INH. This is another data set of the same source.
Data set [27] is filed under the species Mus musculus. Kind of data set: animal or person. To be noted: C57BL/6, 2 h, read-out: INH. This is another data set of the same source.
The species entered for data set [28] is Mus musculus. Kind of data set: animal or person. The following applies: C57BL/6, 2 h.

≈ marks a conversion by molar mass, not a printed value. A value given as a limit tells only on which side of the number the result lay.

`O=C(O)c1ccc(-c2nn(C(=O)c3c(Cl)cccc3Cl)c3ccccc23)cc1`: the figures for the half-inhibitory concentration (IC50) in [1] and in data set [2] were 5 nM and 400 nM, respectively.

As for `O=C(O)c1ccc(-c2nn(C(=O)c3c(Cl)cccc3C(F)(F)F)c3cccnc23)c(F)c1`, the IC50 (in general, the midpoint of a concentration-inhibition curve) turned out to be 6 nM in data set [1]; 90 nM in data set [2]; 2000 nM in data set [3]; 33 nM in data set [4]; 710 nM in the data set listed under Mus musculus [28]. For the same molecule, the clearance worked out at 76 mL/min/kg in data set [5] and 4.5 mL/min/kg in data set [8]. In addition, the half-life (as a rule, the time needed for the level to fall by half in the phase considered) was 0.4 h in data set [6] and 1.4 h in data set [9]. In addition, the values for the Vd in data set [7] and in data set [10] were 0.8 L/kg and 0.4 L/kg, respectively. Besides, the bioavailability (in general, dose-corrected exposure relative to a reference, in per cent) in data set [11] was found to be 16%; in [12] it was 45%. For the same molecule, the fraction unbound in data set [13] and in data set [14] was 0.013 in each case. Also, the solubility (commonly the dissolved amount per volume that the medium holds) is below 2 µM in [15] and 147 µM (≈ 68.2 µg/mL) in data set [16]. Moreover, the concentration at 2 h in data set [17] amounted to 0.18 µM; in data set [18], 0.73 µM; in data set [19], 4.1 µM; in data set [20] it was 51 µM; in [21], 254 µM. Moreover, in [22], the CL free came out at 5846 mL/min/kg. In addition, the inhibition in vivo at 1 mg/kg in the data set listed under Mus musculus [23] is 17%. In the data set listed under Mus musculus [24], the inhibition in vivo at 3 mg/kg amounted to 50%. Besides, in the data set listed under Mus musculus [25], the inhibition in vivo at 10 mg/kg was determined as 69%. The inhibition in vivo at 30 mg/kg in the data set filed under Mus musculus [26] came out at 85%. The inhibition in vivo at 100 mg/kg in the data set listed under Mus musculus [27] was found to be 74%.

Turning to `O=C(O)[C@@H]1CCN(c2nn(C(=O)c3c(Cl)cccc3C3CC3)c3cccc(F)c23)C[C@H]1O`, the clearance in data set [5] was 13 mL/min/kg; in data set [8], 1.4 mL/min/kg. Also, the half-life is 3.7 h in [6] and 3.1 h in [9]. Besides, the figures for the Vd in [7] and in data set [10] were 0.6 L/kg and 0.3 L/kg, respectively. Also, the bioavailability in data set [11] worked out at 35%; in data set [12], 65%. In addition, the fraction unbound in data set [13] was 0.013; in data set [14], 0.003. Besides, the solubility in data set [15] was 28 µM (≈ 12.8 µg/mL); in data set [16], 153 µM (≈ 70.1 µg/mL). This molecule had a CL free in data set [22] of 1000 mL/min/kg.
